Data from ChEMBL document CHEMBL1156973, “(-)-Carbodine: enantiomeric synthesis and in vitro antiviral activity against various strains of influenza virus including H5N1 (avian influenza) and novel 2009 H1N1 (swine flu)” (Bioorg Med Chem Lett, 2010).

Key:
H5N1 subtype [1] = assay: Antiviral activity against Influenza A virus Gull/PA/4175/83/H5N1 infected MDCK cells after 42 to 46 hrs by neutral red dye uptake assay; format: functional, organism-based, Influenza A virus (A/gull/Pennsylvania/4175/83(H5N1)); conditions: Influenza A virus, MDCK
H5N1 subtype [2] = assay: Antiviral activity against Influenza A virus Hong Kong/213/2003/H5N1 infected MDCK cells after 3 days by virus yield reduction assay; format: functional, Influenza A virus (A/Hong Kong/213/2003(H5N1)); conditions: Influenza A virus, MDCK, 72 h
Influenza A virus [3] = assay: Antiviral activity against Influenza A virus Vietnam/1203/ 2004H/H5N1 infected MDCK cells after 3 days by virus yield reduction assay; format: functional, A/Viet Nam/1203/2004(H5N1)
MDCK = assay: Cytotoxicity against MDCK cells after 3 days by neutral red dye uptake assay; format: cell-based; conditions: Canis lupus familiaris, 72 h
Procedure, shortened: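 Uninfected MDCK cells in replicate wells were exposed to serial compound dilutions and cell viability was read by neutral red uptake. IC50 is the drug concentration giving 50% cell inhibition without virus.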

[4] = Selectivity ratio of IC50 for MDCK cells to EC50 for inhibition of virus-induced cytopathic effect of Influenza A virus Duck/MN/1525/81/H5N1; format: cell-based; conditions: dog, MDCK cells; read-out: Ratio IC50/EC50
Procedure, shortened: (§1)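 IC50 (50% inhibition of uninfected MDCK cells) divided by EC50 (concentration reducing virus-induced CPE by 50%, scored visually), both from replicate serial-dilution assays.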

[5] = Selectivity ratio of IC50 for MDCK cells to EC50 for Influenza A virus Duck/MN/1525/81/H5N1 by neutral red dye uptake assay; format: ADME, cell-based; conditions: dog; for selectivity ratio: MDCK cells, read-out: Ratio IC50/EC50
Procedure, shortened: (§2)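 Neutral red uptake in MDCK cells: IC50 (50% inhibition of uninfected cells) divided by EC50 (50% inhibition of virus effect), both from replicate serial-dilution assays.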

[6] = Selectivity ratio of IC50 for MDCK cells to EC50 for inhibition of virus-induced cytopathic effect of Influenza A virus Gull/PA/4175/83/H5N1; format: cell-based; conditions: dog, MDCK cells; read-out: Ratio IC50/EC50; procedure, shortened: as §1
[7] = Selectivity ratio of IC50 for MDCK cells to EC50 for Influenza A virus Gull/PA/4175/83/H5N1 by neutral red dye uptake assay; format: ADME, cell-based; conditions: dog, MDCK cells; read-out: Ratio IC50/EC50; procedure, shortened: as §2
[8] = Selectivity ratio of IC50 for MDCK cells to EC50 for inhibition of virus-induced cytopathic effect of Influenza A virus Hong Kong/213/2003/H5N1; format: cell-based; conditions: dog, read-out: Ratio IC50/EC50; procedure, shortened: as §1
[9] = Selectivity ratio of IC50 for MDCK cells to EC90 for Influenza A virus Hong Kong/213/2003/H5N1 by virus yield reduction assay; format: ADME, cell-based; conditions: dog, MDCK cells
Procedure, shortened: (§3)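 IC50 (50% inhibition of uninfected MDCK cells) divided by EC90 (concentration reducing the infectious virus titer by 90% in the yield reduction assay).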

[10] = Selectivity ratio of IC50 for MDCK cells to EC50 for Influenza A virus Vietnam/1203/ 2004H/H5N1 by neutral red dye uptake assay; format: ADME, cell-based; conditions: dog, MDCK cells; read-out: Ratio IC50/EC50; procedure, shortened: as §2
[11] = Selectivity ratio of IC50 for MDCK cells to EC90 for Influenza A virus Vietnam/1203/ 2004H/H5N1 by virus yield reduction assay; format: ADME, cell-based; conditions: dog; for selectivity ratio: MDCK cells; procedure, shortened: as §3
Influenza A virus [12] = assay: Antiviral activity against Influenza A virus California/07/2009 /H1N1 infected MDCK cells after 42 to 46 hrs by neutral red dye uptake assay; format: functional, organism-based, A/California/07/2009(H1N1); conditions: Influenza A virus, A/California/07/2009(H1N1), MDCK
[13] = system: Influenza A virus (A/Puerto Rico/8/1934(H1N1)); assay: Antiviral activity against Influenza A virus Solomon Islands/03/2006/H1N1 infected MDCK cells after 42 to 46 hrs by neutral red dye uptake assay; format: functional, organism-based, Influenza A virus (A/Solomon Islands/3/2006(H1N1))
Procedure, shortened: (§4)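 Triplicate MDCK wells got serial compound dilutions, then ≤300 CCID50 of virus, with the same inoculum for all replicates. Antiviral effect was read by neutral red dye uptake. EC50 is the concentration giving 50% inhibition of the virus effect, as the mean of triplicates.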

[14] = system: Influenza A virus (A/Puerto Rico/8/1934(H1N1)); assay: Antiviral activity against Influenza A virus Solomon Islands/03/2006/H1N1 infected MDCK cells after 3 days by virus yield reduction assay; format: functional, Influenza A virus (A/Solomon Islands/3/2006(H1N1)); conditions: Influenza A virus, MDCK, 72 h
Procedure, shortened: (§5)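 Yield reduction assay: MDCK cells got serial compound dilutions and ≤300 CCID50 virus, in triplicate. Progeny virus was titrated. EC90 is the concentration reducing the infectious titer by 90%, as the mean of triplicates.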

Influenza A virus [15] = assay: Antiviral activity against Influenza A virus Wisconsin/67/2005/H3N2 infected MDCK cells assessed as inhibition of virus-induced cytopathic effect after 3 days; format: functional, organism-based, Influenza A virus (A/Wisconsin/67/2005(H3N2)); conditions: Influenza A virus, MDCK, 72 h
Procedure, shortened: (§6)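 Triplicate MDCK (ATCC CCL-34) wells got serial dilutions of compound. They were then inoculated with ≤300 CCID50, enough for ~100% CPE in control wells within 3 days, using the same inoculum for all replicates. CPE was scored visually. EC50 is the concentration reducing CPE by 50%, as the mean of triplicates.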

Influenza A virus [16] = assay: Antiviral activity against Influenza A virus Wisconsin/67/2005/H3N2 infected MDCK cells after 42 to 46 hrs by neutral red dye uptake assay; format: functional, organism-based, Influenza A virus (A/Wisconsin/67/2005(H3N2)); procedure, shortened: as §4
Influenza B virus [17] = assay: Antiviral activity against Influenza B virus Malaysia/2506/2004 infected MDCK cells assessed as inhibition of virus-induced cytopathic effect after 3 days; format: functional, organism-based, B/Malaysia/2506/2004; conditions: Influenza B virus, B/Malaysia/2506/2004, MDCK, 72 h; procedure, shortened: as §6
Influenza B virus [18] = assay: Antiviral activity against Influenza B virus Malaysia/2506/2004 infected MDCK cells after 3 days by virus yield reduction assay; format: functional, B/Malaysia/2506/2004; procedure, shortened: as §5
[19] = Selectivity ratio of IC50 for MDCK cells to EC90 for Influenza A virus California/07/2009 /H1N1 by virus yield reduction assay; format: ADME, cell-based; conditions: dog, MDCK cells; procedure, shortened: as §3
[20] = Selectivity ratio of IC50 for MDCK cells to EC50 for inhibition of virus-induced cytopathic effect of Influenza A virus Solomon Islands/03/2006/H1N1; format: cell-based; conditions: dog; for selectivity ratio: MDCK cells, read-out: Ratio IC50/EC50; procedure, shortened: as §1
[21] = Selectivity ratio of IC50 for MDCK cells to EC90 for Influenza A virus Solomon Islands/03/2006/H1N1 by virus yield reduction assay; format: ADME, cell-based; conditions: dog, MDCK cells; procedure, shortened: as §3
[22] = Selectivity ratio of IC50 for MDCK cells to EC50 for inhibition of virus-induced cytopathic effect of Influenza A virus Wisconsin/67/2005/H3N2; format: cell-based; conditions: dog, MDCK cells; read-out: Ratio IC50/EC50; procedure, shortened: as §1
[23] = Selectivity ratio of IC50 for MDCK cells to EC90 for Influenza A virus Wisconsin/67/2005/H3N2 by virus yield reduction assay; format: ADME, cell-based; conditions: dog, MDCK cells; procedure, shortened: as §3
[24] = Selectivity ratio of IC50 for MDCK cells to EC50 for inhibition of virus-induced cytopathic effect of Influenza B virus Malaysia/2506/2004; format: cell-based; conditions: dog, MDCK cells; read-out: Ratio IC50/EC50; procedure, shortened: as §1
[25] = Selectivity ratio of IC50 for MDCK cells to EC50 for Influenza B virus Malaysia/2506/2004 by neutral red dye uptake assay; format: ADME, cell-based; conditions: dog, MDCK cells; read-out: Ratio IC50/EC50; procedure, shortened: as §2
[26] = Selectivity ratio of IC50 for MDCK cells to EC90 for Influenza B virus Malaysia/2506/2004 by virus yield reduction assay; format: ADME, cell-based; conditions: dog; for selectivity ratio: MDCK cells; procedure, shortened: as §3
H5N1 subtype [27] = assay: Antiviral activity against Influenza A virus Duck/MN/1525/81/H5N1 infected MDCK cells assessed as inhibition of virus-induced cytopathic effect after 3 days; format: functional, organism-based, Influenza A virus (A/duck/Minnesota/1525/1981(H5N1)); conditions: Influenza A virus, MDCK, 72 h
H5N1 subtype [28] = assay: Antiviral activity against Influenza A virus Duck/MN/1525/81/H5N1 infected MDCK cells after 42 to 46 hrs by neutral red dye uptake assay; format: functional, organism-based, Influenza A virus (A/duck/Minnesota/1525/1981(H5N1))
H5N1 subtype [29] = assay: Antiviral activity against Influenza A virus Duck/MN/1525/81/H5N1 infected MDCK cells after 3 days by virus yield reduction assay; format: functional, Influenza A virus (A/duck/Minnesota/1525/1981(H5N1)); conditions: Influenza A virus, MDCK, 72 h
H5N1 subtype [30] = assay: Antiviral activity against Influenza A virus Gull/PA/4175/83/H5N1 infected MDCK cells assessed as inhibition of virus-induced cytopathic effect after 3 days; format: functional, organism-based, Influenza A virus (A/gull/Pennsylvania/4175/83(H5N1)); conditions: Influenza A virus, MDCK, 72 h
[31] = Influenza A virus, A/Viet Nam/1203/2004(H5N1), MDCK
[32] = Influenza B virus, B/Malaysia/2506/2004, MDCK, 72 h

Compound | EC50 (H5N1 subtype [1]) | EC90 (H5N1 subtype [2]) | IC50 (MDCK) | selectivity ratio [4] | selectivity ratio [6] | selectivity ratio [7] | selectivity ratio [8] | selectivity ratio [9] | selectivity ratio [10] | EC50 (Influenza A virus [12]) | EC90 [14] | EC50 (Influenza A virus [15]) | EC50 (Influenza B virus [17]) | selectivity ratio [19] | selectivity ratio [21] | selectivity ratio [22] | selectivity ratio [23] | selectivity ratio [24] | selectivity ratio [25] | EC50 (H5N1 subtype [27]) | other results
Nc1ccn([C@@H]2C[C@H](CO)[C@@H](O)[C@H]2O)c(=O)n1 | 1 µM | 2.1 µM | > 414 µM | > 230 | > 518 | > 414 | > 591 | > 197 | > 276 | 1.6 µM | 1.3 µM | 1.6 µM | 0.6 µM | > 109 | > 318 | > 259 | > 166 | > 690 | > 518 | 1.8 µM | EC90 (Influenza A virus [3]): 5.7 µM; Ratio IC50/EC50 ([5]; mdck): > 207; Ratio ([11]; mdck): > 73; EC50 ([13]; mdck): 0.6 µM; EC50 (Influenza A virus [16]; mdck): 2 µM; EC90 (Influenza B virus [18]): 1.5 µM; Ratio IC50/EC50 ([20]; mdck): > 591; Ratio ([26]; mdck): > 276; EC50 (H5N1 subtype [28]; mdck): 2 µM; EC90 (H5N1 subtype [29]): 10.5 µM; EC50 (H5N1 subtype [30]): 0.8 µM
Nc1ccn([C@H]2C[C@@H](CO)[C@H](O)[C@@H]2O)c(=O)n1 | > 41 µM | > 41 µM | > 414 µM | 1 | < 10 | < 10 | < 10 | < 10 | < 10 | > 414 µM | > 41 µM | > 41 µM | > 41 µM | 1 | < 10 | < 10 | < 10 | < 10 | < 10 | > 414 µM | EC90 (Influenza A virus [3]; [31]): > 41 µM; selectivity ratio [5]: 1; selectivity ratio [11]: < 10; EC50 ([13]; Influenza A virus, MDCK): > 41 µM; EC50 (Influenza A virus [16]; Influenza A virus, MDCK): > 41 µM; EC90 (Influenza B virus [18]; [32]): > 41 µM; selectivity ratio [20]: < 10; selectivity ratio [26]: < 10; EC50 (H5N1 subtype [28]; Influenza A virus, MDCK): > 414 µM; EC90 (H5N1 subtype [29]): > 414 µM; EC50 (H5N1 subtype [30]): > 41 µM
NC(=O)c1ncn([C@@H]2O[C@H](CO)[C@@H](O)[C@H]2O)n1 [RIBAVIRIN] | 27.4 µM | 16.8 µM | > 1310 µM | > 37 | > 55 | > 48 | > 305 | > 78 | > 94 | 19.4 µM | 27 µM | 16.4 µM | 10.2 µM | > 101 | > 49 | > 80 | > 60 | > 128 | > 67 | 35.4 µM | EC90 (Influenza A virus [3]; [31]): 11.6 µM; selectivity ratio [5]: > 40; selectivity ratio [11]: > 113; EC50 ([13]; Influenza A virus, MDCK): 25.1 µM; EC50 (Influenza A virus [16]; Influenza A virus, MDCK): 20.2 µM; EC90 (Influenza B virus [18]; [32]): 22.2 µM; selectivity ratio [20]: > 56; selectivity ratio [26]: > 59; EC50 (H5N1 subtype [28]; Influenza A virus, MDCK): 32.5 µM; EC90 (H5N1 subtype [29]): 43.6 µM; EC50 (H5N1 subtype [30]): 23.6 µM
